# Sampled rows, rich in hits. Any-hit rate of the full collection: about 1.3%.
# Keap1 Nrf2 FP: disrupts human Keap1 binding to Nrf2 peptide | Q14145 | Keap1 Kelch-Nrf2 peptide fluorescence polarization, 1536-well | inhibition, % at 9.4 µM | 340,000 compounds, 0.15% hits | AID 504523; in the data active means inhibition above about 12%;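 further: human Keap1 Kelch domain with fluorescein labeled Nrf2 9mer peptide probe; 0% = neutral control wells and 100% = peptide positive control; higher means more block of Keap1 binding to Nrf2 peptide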
# Target sequence (Q14145 whole entry, looked up, the tested form may be a part): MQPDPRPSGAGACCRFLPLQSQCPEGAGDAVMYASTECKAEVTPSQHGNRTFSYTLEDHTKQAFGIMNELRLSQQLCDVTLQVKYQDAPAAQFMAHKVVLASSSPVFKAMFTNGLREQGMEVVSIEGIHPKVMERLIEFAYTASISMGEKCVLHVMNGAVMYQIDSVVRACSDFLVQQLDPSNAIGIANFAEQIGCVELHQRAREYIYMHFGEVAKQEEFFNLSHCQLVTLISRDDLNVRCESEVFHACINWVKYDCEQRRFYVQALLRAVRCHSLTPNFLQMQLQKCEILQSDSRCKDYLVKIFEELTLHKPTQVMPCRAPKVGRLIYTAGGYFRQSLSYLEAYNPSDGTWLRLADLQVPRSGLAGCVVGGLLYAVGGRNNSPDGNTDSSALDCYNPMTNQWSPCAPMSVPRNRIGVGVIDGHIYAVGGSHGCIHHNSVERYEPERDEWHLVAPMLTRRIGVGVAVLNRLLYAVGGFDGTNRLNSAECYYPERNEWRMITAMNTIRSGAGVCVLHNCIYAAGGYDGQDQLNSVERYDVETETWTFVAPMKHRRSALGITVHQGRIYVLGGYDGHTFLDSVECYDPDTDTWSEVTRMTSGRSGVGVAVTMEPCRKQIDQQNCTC
# CAL PDZ FP-1: inhibitors of human CAL PDZ peptide binding; Q9HD26; purified CAL PDZ, TMR-peptide fluorescence polarization, 1 h; inhibition, % at 24.9 µM; 300,000 compounds, 0.92% hits;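 active means mean inhibition of at least 30% with at least half of replicates also reaching 30%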;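 further: 0% = DMSO neutral control and 100% = excess unlabeled competitor peptide PRC23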
# RTF Ca sens act: cardiac RTF calcium sensitization; 340,000 compounds, 0.24% hits; AID 493008; P19429+P45379; activation, % at 7.2 µM; IANBD-labeled TnC RTF fluorescence at EC20 calcium; 0% EC20 calcium, 100% full calcium;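 active means activation above the mean over all tested compounds plus 3 SD, cut at about 30% in these data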;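 further: rise in fluorescence read as greater calcium sensitivity of cardiac thin filaments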
# CAL PDZ FP-2: human CAL PDZ-peptide interaction inhibition. 330,000 compounds, 0.02% hits. inhibition, % at 20 µM. AID 504414. purified CAL PDZ, TMR-peptide fluorescence polarization, 1 h;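 active means highest replicate inhibition of at least 40%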;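 further: plate controls were DMSO neutral control wells for no effect and unlabeled competitor peptide control wells for full effect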
#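 Material – purified CerCALP PDZ construct · Detection – FP readout, S and P plane fluorescence · Measure – percent inhibition from loss of millipolarization · Controls – unlabelled peptide for full inhibition, DMSO wells as neutral · Probe or stimulus – TMR-labelled reporter peptide T*-PRC34 bound in PDZ groove · Times – 1 h at RT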
# Cardiac RTF inh: cardiac RTF calcium desensitization. 340,000 compounds, 0.12% hits. AID 493244. P19429+P45379. inhibition, % at 7.15 µM. IANBD-labeled cardiac RTF, Ca2+ fluorescence;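 active means inhibition above the mean inhibition of all tested compounds plus 3 SD, cut at about 17% in these data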;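 further: assay run at fixed EC70 calcium of 1.6 mM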
# C-LANA FP: inhibitors of KSHV LANA C-terminal domain DNA binding; inhibition, % at 9 µM; MBP-C-LANA/FAM-LBS DNA binding, fluorescence polarization; 340,000 compounds, 0.078% hits;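 active means highest replicate inhibition at or above 60% at 9 µM, even if other replicates fall short; inactive means all replicates below 60% inhibition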;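 further: 0% = neutral control wells and 100% = 4 µM acridine orange control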
# Starred values were filed as active, the others as inactive; i = inactive; · = no result given; + = active, no number.
SMILES,Keap1 Nrf2 FP,CAL PDZ FP-1,RTF Ca sens act,CAL PDZ FP-2,Cardiac RTF inh,C-LANA FP
CCOC(=O)N1CCN(C(=O)c2ccc3c(c2)sc2nc(-c4ccc(OC)cc4)cn23)CC1,-5.9,38.2*,4.2,-0.9,-9.2,0.0
N=c1c(S(=O)(=O)c2ccc(Cl)cc2)cc2c(=O)n3ccccc3nc2n1C1CCCCC1,24.6*,-6.4,-2.0,20.9,1.8,10.9
CCC(C)(C(=O)NC1CCCCC1)N(C(=O)CC1NC(=O)NC1=O)c1c(C)n(C)n(-c2ccccc2)c1=O (centres undefined),0.9,33.9*,3.4,-1.8,0.2,-0.4
Cc1ccc(C(=O)Nc2cccc(C(=O)N/N=C/c3ccc(F)cc3)c2)cc1,3.3,75.4*,3.4,-2.0,-23.6,-0.8
Cc1nc(N2CCN(Cc3ccccc3)CC2)nc2c1C(=O)CC(c1ccco1)C2 (centres undefined),-3.7,·,-3.4,0.0,-5.8,-2.0
CN(C)c1ccc(/C=C/C(=O)c2cccc(Br)c2)cc1,-38.2,-2.1,135.1*,-2.5,-305.9,-4.1
Cc1[nH]c(=O)c(C#N)c2c1COC(C)(C)C2,-3.8,-0.7,0.6,-2.4,-8.6,0.8
O=C(/C=C/c1ccccc1Cl)N1CCOCC1,-6.1,-5.7,6.6,-4.1,-12.7,3.7
O=c1oc2c(O)c(O)cc3c(=O)oc4c(O)c(O)cc1c4c23,2.9,-1.7,-78.3,-1.2,101.7*,127.3*
O=C(/C=C/c1ccco1)NC(=S)Nc1ccc(C(=O)O)cc1,-1.0,5.5,-6.0,-6.1,-1.5,62.0*
COc1ccccc1C(=O)Nc1ccc(C(=O)O)cc1,5.7,7.1,-5.2,·,2.5,0.0
Cc1ccccc1NS(=O)(=O)c1ccc(C(=O)NN2CCCCC2)cc1,-4.4,·,-0.3,-2.8,0.7,-0.1
C=CCn1cnc2c(c1=O)c1nc3ccccc3nc1n2/N=C/c1cc(OC)c(OC)c(OC)c1,-3.5,-2.0,-5.0,-4.5,-16.1,0.1
CCC(C)(C(=O)NC1CCCCC1)N(C)C(=O)c1ccccn1 (centres undefined),-1.0,53.3*,-6.8,-0.1,-4.2,0.3
O=C(Nc1ccc2c(c1)OCCO2)c1cccc(Cl)c1Cl,-2.3,-3.1,39.0*,0.1,1.0,0.5
N#CC(CCc1ccc([N+](=O)[O-])cc1)(CCc1ccc([N+](=O)[O-])cc1)C(N)=O,0.4,42.6*,5.0,-1.6,-9.6,5.3
COc1ccccc1OCC(O)Cn1nc(C)cc1C (centres undefined),0.2,74.1*,-2.4,-1.2,-11.4,-1.1
Nc1nc(NCC2CCCO2)nc(Nc2cccc(F)c2)c1[N+](=O)[O-] (centres undefined),2.3,78.5*,2.5,-0.3,-2.9,1.7
O=C(Oc1ccc(OC(=O)N2CCOCC2)cc1)c1ccccc1,1.6,·,3.1,-0.3,-5.2,-1.6
O=C1NC(=O)/C(=C\c2cn(Cc3ccccc3F)c3ccccc23)N1,-2.6,59.1*,-0.9,-0.2,-5.4,-0.6
O=C1CCC/C(=N/NC(=O)c2sc3ccccc3c2Cl)C1,-15.7,1.3,36.5*,0.0,-108.3,15.6
O=C(NCCCN1CCCC1=O)c1cc2nc(-c3ccco3)cc(C(F)(F)F)n2n1,-0.2,57.7*,-2.0,0.4,-6.7,-0.2
OCCC#Cc1ccc(CN2CCN(C3CCCCC3)C(CCO)C2)cc1 (centres undefined),0.0,4.7,-3.7,-0.1,1.6,0.8
COc1ccccc1N1CCN(C(=O)c2cccc(S(=O)(=O)N3c4ccccc4CC3C)c2)CC1 (centres undefined),-6.3,-5.5,-0.3,-0.5,-9.0,1.4
O=C1CC(c2ccccc2)=C(c2ccccc2)C1,-2.7,-4.1,-1.7,50.2*,3.9,-0.2
SMILES,Keap1 Nrf2 FP,CAL PDZ FP-1,RTF Ca sens act,CAL PDZ FP-2,Cardiac RTF inh,C-LANA FP
CCCCNC(=O)CCn1c(=O)c2cccn2c2ccc(F)cc21,-6.0,-7.4,-1.6,-2.1,-0.9,-1.6
O=C(CCN1CCCCO1)N1CCCC(Nc2ccc(F)c(F)c2)C1 (centres undefined),-0.2,2.7,-1.6,0.1,-5.2,0.9
COc1cc(SC)ccc1C(=O)Nc1cccc(S(=O)(=O)NC2=NCCC2)c1,1.4,-3.8,-3.5,0.7,-7.3,-0.2
CC(=O)c1cc(NC(=O)c2ccc(C)cc2)c(=O)oc1/C=C/N(C)C,-5.0,-2.7,36.1*,0.4,-26.4,-1.1
O=S(=O)(c1ccc(OCc2ccc(Br)cc2)cc1)N1CCOCC1,-2.8,9.5,-5.0,-0.5,-5.0,2.4
O=c1[nH]c(CN2CCN(c3ccccc3)CC2)nc2scc(-c3ccccc3)c12,-2.2,-5.5,0.5,-0.8,-5.4,-0.7
CSc1cccc(NC(=S)NN(C)C)c1,-4.5,63.6*,0.6,-0.4,-0.5,0.9
COc1ccc(S(=O)(=O)N2Cc3ccccc3CC2C(=O)O)cc1 (centres undefined),0.1,-0.2,6.9,-0.1,-2.0,7.1
CCOC(=O)C1CCN(C(=O)/C(=C/c2ccccc2)NC(=O)c2ccccc2)CC1,2.2,50.7*,3.2,·,-4.9,1.9
CC(=O)/C(N=Nc1cccc(C(F)(F)F)c1)=C(\C)O,-2.2,-9.2,9.8,-1.2,-4.1,-1.3
COc1ccc(/C=N/NC(=O)c2cccnc2)cc1O,-1.8,37.4*,2.7,-1.5,-2.4,0.0
C=CCOc1ccc(Oc2cc(C)nc(SC)n2)nn1,1.2,43.0*,3.1,·,-10.3,-1.4
Cc1onc(-c2c(Cl)cccc2Cl)c1C(O)c1ccc(F)cc1 (centres undefined),-1.3,-4.0,3.7,·,-6.6,2.6
CC(C)OCCCn1c(SC(C)C(=O)NC2CC2)nc2ccccc2c1=O (centres undefined),-1.3,-1.0,5.9,-3.1,-1.8,-0.1
N#CCCCC1(CCCC#N)OCCO1,2.6,0.2,2.5,-0.4,0.1,0.9
CCOC(=O)CC1C(=O)NCCN1c1nc2ccc(C)cn2c(=O)c1/C=C1\SC(=S)N(CC(C)C)C1=O (centres undefined),-141.2,-7.8,182.1*,-1.0,-231.3,-3.7
Cc1ccc2[nH]c(=O)c(CN(Cc3cccs3)S(=O)(=O)c3ccc4c(c3)OCCO4)cc2c1,-2.4,33.8*,1.2,-1.6,2.6,2.1
COc1cc2c(cc1OC)C(c1cc3ccc(C)cc3[nH]c1=O)N(C(=O)c1ccco1)CC2 (centres undefined),-1.0,40.6*,-2.8,-2.1,-4.5,-1.4
Nc1ncncc1-c1ccccc1Cl,-1.3,-1.1,-2.5,0.5,4.8,0.8
COc1cc(/C=C2/C(C)=C(C#N)c3nc(N)c(C#N)c(C)c32)ccc1OCC(=O)O,-3.1,2.5,·,-0.6,·,5.6
Cc1cccc(Nc2nc(N)c([N+](=O)[O-])c(NCCO)n2)c1,1.6,46.9*,-3.5,-0.7,-3.4,0.8
Cc1ccc(N(C)C(=O)C2CCCN2S(=O)(=O)c2cccc3nsnc23)cc1 (centres undefined),0.0,69.8*,-0.1,0.6,-10.2,-0.7
COc1ccc(S(=O)(=O)N2CCOCC2)cc1NC(=O)CN1CCCCCC1,-5.1,35.6*,-1.2,31.9,-0.6,-4.2
Cc1cc(C(=O)COc2cccc3cccnc23)c(C)n1C,24.5*,0.2,52.5*,-1.2,-133.7,38.3
Nc1nc(SCc2ccccc2)c2ncn(Cc3ccccc3)c2n1,-2.6,40.7*,-15.7,-1.3,6.9,2.0
